Measured values as given in ChEMBL document CHEMBL3769357, “Phosphoramidate protides of five flavones and their antiproliferative activity against HepG2 and L-O2 cell lines” (Eur J Med Chem, 2016).

Key:
[1] = system: HepG2; experiment: Antiproliferative activity against human HepG2 cells after 48 hrs by MTT assay; format: functional, cell-based; conditions: HepG2, 48 h
Procedure, shortened: (§1)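 After 48 h, MTT (5 mg/mL in PBS) added, 4 h at 37 °C, DMSO added, absorbance read at 570 nm. IC50 is the 50% growth-inhibition concentration, mean of three independent experiments.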

[2] = Cytotoxicity against human LO2 cells after 48 hrs by MTT assay; format: cell-based; conditions: L02, 48 h; procedure, shortened: as §1
[3] = system: HepG2; experiment: Selectivity index, ratio of IC50 for human LO2 cells to human HepG2 cells
[4] = system: HepG2; experiment: Induction of apoptosis in human HepG2 cells assessed as early apoptotic cells at IC50 after 4 hrs by annexin V-FITC/propidium iodide staining-based flow cytometry (reference value: 0.41%); format: functional
[5] = system: HepG2; experiment: Induction of apoptosis in human HepG2 cells assessed as late apoptotic cells at IC50 after 4 hrs by annexin V-FITC/propidium iodide staining-based flow cytometry (reference value: 0.53%); format: functional
[6] = system: HepG2; experiment: Induction of apoptosis in human HepG2 cells assessed as nectrotic cells at IC50 after 24 hrs by annexin V-FITC/propidium iodide staining-based flow cytometry (reference value: 6.70%); format: functional
[7] = system: HepG2; experiment: Induction of cell cycle arrest in human HepG2 cells assessed as accumulation at S phase at IC50 after 24 hrs by propidium iodide staining-based flow cytometry (reference value: 16.1%); format: functional
[8] = system: HepG2; experiment: Induction of cell cycle arrest in human HepG2 cells assessed as accumulation at G2/M phase at IC50 after 24 hrs by propidium iodide staining-based flow cytometry (reference value: 16.4%); format: functional
[9] = system: HepG2; experiment: Induction of apoptosis in human HepG2 cells assessed as late apoptotic cells at IC50 after 24 hrs by annexin V-FITC/propidium iodide staining-based flow cytometry (reference value: 1.77%); format: functional
[10] = system: HepG2; experiment: Induction of cell cycle arrest in human HepG2 cells assessed as accumulation at G0/G1 phase at IC50 after 24 hrs by propidium iodide staining-based flow cytometry (reference value: 67.5%); format: functional
[11] = system: HepG2; experiment: Induction of apoptosis in human HepG2 cells assessed as viable cells at IC50 after 4 hrs by annexin V-FITC/propidium iodide staining-based flow cytometry (reference value: 98.6%); format: functional
[12] = system: HepG2; experiment: Induction of apoptosis in human HepG2 cells assessed as nectrotic cells at IC50 after 4 hrs by annexin V-FITC/propidium iodide staining-based flow cytometry (reference value: 0.46%); format: functional
[13] = system: HepG2; experiment: Induction of apoptosis in human HepG2 cells assessed as viable cells at IC50 after 24 hrs by annexin V-FITC/propidium iodide staining-based flow cytometry (reference value: 90.5%); format: functional
[14] = system: HepG2; experiment: Induction of apoptosis in human HepG2 cells assessed as early apoptotic cells at IC50 after 24 hrs by annexin V-FITC/propidium iodide staining-based flow cytometry (reference value: 0.41%)

| SMILES | IC50 [1] [µM] | IC50 [2] [µM] | Ratio IC50 [3] | further results |
| --- | --- | --- | --- | --- |
| COC(=O)[C@H](CC(C)C)NP(=O)(Oc1ccccc1)Oc1cc(O)c2c(=O)cc(-c3ccccc3)oc2c1 (stereo not given in full) | > 100 | > 100 |  |  |
| C#Cc1cccc(Nc2ncnc3cc(OCCOC)c(OCCOC)cc23)c1 [ERLOTINIB] | 5.8 | 18.5 | 3.19 |  |
| COC(=O)[C@@H](NP(=O)(Oc1ccccc1)Oc1cc(O)c2c(=O)cc(-c3ccc(O)cc3)oc2c1)C(C)C (stereo not given in full) | 27.3 | 26 | 0.952 |  |
| COC(=O)CNP(=O)(Oc1ccccc1)Oc1cc(O)c2c(=O)cc(-c3ccc(O)c(O)c3)oc2c1 (stereo not given) | 47.7 | 47.7 | 1 |  |
| COC(=O)CNP(=O)(Oc1ccccc1)Oc1cc(OC(C)=O)c2c(=O)c(-c3ccc(OC(C)=O)cc3)coc2c1 (stereo not given) | 39.7 | 55.2 | 1.39 |  |
| COC(=O)[C@H](CC(C)C)NP(=O)(Oc1ccccc1)Oc1cc(O)c2c(=O)cc(-c3ccc(O)cc3)oc2c1 (stereo not given in full) | 37.2 | 52.8 | 1.419 |  |
| COC(=O)[C@H](Cc1ccccc1)NP(=O)(Oc1ccccc1)Oc1cc(O)c2c(=O)cc(-c3ccccc3)oc2c1 (stereo not given in full) | > 100 | > 100 |  |  |
| COC(=O)[C@H](C)NP(=O)(Oc1ccccc1)Oc1ccc2c(=O)c(-c3ccc(O)cc3)coc2c1 (stereo not given in full) | 28.8 | 20.5 | 0.712 |  |
| COC(=O)CNP(=O)(Oc1ccccc1)Oc1ccc2c(=O)c(-c3ccc(O)cc3)coc2c1 (stereo not given) | 48.8 | > 100 | 2.049 |  |
| COC(=O)[C@H](Cc1ccccc1)NP(=O)(Oc1ccccc1)Oc1cc(O)c2c(=O)cc(-c3ccc(O)c(O)c3)oc2c1 (stereo not given in full) | 15.7 | 39.1 | 2.49 |  |
| COC(=O)[C@H](C)NP(=O)(Oc1ccccc1)Oc1cc(OC(C)=O)c2c(=O)cc(-c3ccc(OC(C)=O)c(OC(C)=O)c3)oc2c1 (stereo not given in full) | 27.3 | 51.2 | 1.875 |  |
| COC(=O)CNP(=O)(Oc1ccccc1)Oc1cc(O)c2c(=O)c(-c3ccc(O)cc3)coc2c1 (stereo not given) | > 100 | 44.5 | <0.445 |  |
| O=c1cc(-c2ccccc2)oc2cc(O)cc(O)c12 [CHRYSIN] | > 100 | > 100 |  |  |
| COC(=O)[C@H](C)NP(=O)(Oc1ccccc1)Oc1cc(O)c2c(=O)c(-c3ccc(O)cc3)coc2c1 (stereo not given in full) | 57.2 | 15.7 | 0.274 |  |
| COC(=O)[C@H](C)NP(=O)(Oc1ccccc1)Oc1cc(O)c2c(=O)cc(-c3ccc(O)cc3)oc2c1 (stereo not given in full) | 34.7 | 35.3 | 1.017 |  |
| COC(=O)[C@H](Cc1ccccc1)NP(=O)(Oc1ccccc1)Oc1cc(OC(C)=O)c2c(=O)c(-c3ccc(OC(C)=O)cc3)coc2c1 (stereo not given in full) | 63.2 | > 100 | 1.582 |  |
| COC(=O)[C@@H](NP(=O)(Oc1ccccc1)Oc1cc(O)c2c(=O)cc(-c3ccccc3)oc2c1)C(C)C (stereo not given in full) | 21.1 | > 100 | >5 |  |
| COC(=O)[C@H](CC(C)C)NP(=O)(Oc1ccccc1)Oc1cc(OC(C)=O)c2c(=O)cc(-c3ccc(OC(C)=O)c(OC(C)=O)c3)oc2c1 (stereo not given in full) | 21 | 38.2 | 1.819 |  |
| COC(=O)[C@H](CC(C)C)NP(=O)(Oc1ccccc1)Oc1cc(OC(C)=O)c2c(=O)cc(-c3ccc(OC(C)=O)cc3)oc2c1 (stereo not given in full) | 22.1 | 59.8 | 2.706 |  |
| COC(=O)[C@@H](NP(=O)(Oc1ccccc1)Oc1cc(OC(C)=O)c2c(=O)cc(-c3ccc(OC(C)=O)cc3)oc2c1)C(C)C (stereo not given in full) | 18.4 | 29.4 | 1.59 |  |
| COC(=O)CNP(=O)(Oc1ccccc1)Oc1cc(O)c2c(=O)cc(-c3ccc(O)cc3)oc2c1 (stereo not given) | 59.7 | 71.5 | 1.198 |  |

| SMILES | IC50 [1] [µM] | IC50 [2] [µM] | Ratio IC50 [3] | further results |
| --- | --- | --- | --- | --- |
| O=c1cc(-c2ccc(O)c(O)c2)oc2cc(O)cc(O)c12 [LUTEOLIN] | 34.7 | > 100 | >2.882 |  |
| COC(=O)[C@H](CC(C)C)NP(=O)(Oc1ccccc1)Oc1ccc2c(=O)c(-c3ccc(OC(C)=O)cc3)coc2c1 (stereo not given in full) | 60 | 44.8 | 0.747 |  |
| COC(=O)[C@H](CC(C)C)NP(=O)(Oc1ccccc1)Oc1ccc2c(=O)c(-c3ccc(O)cc3)coc2c1 (stereo not given in full) | 66 | 47.7 | 0.723 |  |
| COC(=O)[C@H](C)NP(=O)(Oc1ccccc1)Oc1cc(O)c2c(=O)cc(-c3ccccc3)oc2c1 (stereo not given in full) | 35.3 | 62.3 | 1.765 |  |
| COC(=O)[C@H](Cc1ccccc1)NP(=O)(Oc1ccccc1)Oc1ccc2c(=O)c(-c3ccc(O)cc3)coc2c1 (stereo not given in full) | 52.1 | 39.3 | 0.754 |  |
| COC(=O)CNP(=O)(Oc1ccccc1)Oc1cc(OC(C)=O)c2c(=O)cc(-c3ccc(OC(C)=O)c(OC(C)=O)c3)oc2c1 (stereo not given) | 26.4 | 57.1 | 2.163 |  |
| COC(=O)CNP(=O)(Oc1ccccc1)Oc1cc(O)c2c(=O)cc(-c3ccccc3)oc2c1 (stereo not given) | 42.6 | 96.5 | 2.265 |  |
| COC(=O)[C@H](CC(C)C)NP(=O)(Oc1ccccc1)Oc1cc(O)c2c(=O)cc(-c3ccc(O)c(O)c3)oc2c1 (stereo not given in full) | 22.4 | 34 | 1.581 |  |
| COC(=O)[C@H](C)NP(=O)(Oc1ccccc1)Oc1cc(OC(C)=O)c2c(=O)c(-c3ccc(OC(C)=O)cc3)coc2c1 (stereo not given in full) | 6.6 | 11.9 | 1.803 | Activity [4]: 0.74%; Activity [5]: 1.22%; Activity [6]: 18.62%; Activity [7]: 1.8%; Activity [8]: 96.6%; Activity [9]: 3.06%; Activity [10]: 1.6%; Activity [11]: 97.07%; Activity [12]: 0.97%; Activity [13]: 74.34%; Activity [14]: 3.99% |
| COC(=O)[C@H](CC(C)C)NP(=O)(Oc1ccccc1)Oc1cc(OC(C)=O)c2c(=O)c(-c3ccc(OC(C)=O)cc3)coc2c1 (stereo not given in full) | 54 | 60.1 | 1.113 |  |
| COC(=O)[C@H](Cc1ccccc1)NP(=O)(Oc1ccccc1)Oc1cc(O)c2c(=O)c(-c3ccc(O)cc3)coc2c1 (stereo not given in full) | > 100 | > 100 |  |  |
| COC(=O)[C@H](C)NP(=O)(Oc1ccccc1)Oc1ccc2c(=O)c(-c3ccc(OC(C)=O)cc3)coc2c1 (stereo not given in full) | 5.5 | 24.3 | 4.418 | Activity [4]: 0.69%; Activity [5]: 1.43%; Activity [6]: 2.08%; Activity [7]: 1.2%; Activity [8]: 98.1%; Activity [9]: 2.56%; Activity [10]: 0.7%; Activity [11]: 97.12%; Activity [12]: 0.76%; Activity [13]: 51.19%; Activity [14]: 44.16% |
| COC(=O)[C@H](Cc1ccccc1)NP(=O)(Oc1ccccc1)Oc1ccc2c(=O)c(-c3ccc(OC(C)=O)cc3)coc2c1 (stereo not given in full) | 60.2 | > 100 | >1.66 |  |
| COC(=O)[C@H](Cc1ccccc1)NP(=O)(Oc1ccccc1)Oc1cc(OC(C)=O)c2c(=O)cc(-c3ccc(OC(C)=O)cc3)oc2c1 (stereo not given in full) | 38.5 | 45.9 | 1.192 |  |
| COC(=O)[C@H](Cc1ccccc1)NP(=O)(Oc1ccccc1)Oc1cc(O)c2c(=O)cc(-c3ccc(O)cc3)oc2c1 (stereo not given in full) | 36.6 | > 100 | >2.732 |  |
| COC(=O)CNP(=O)(Oc1ccccc1)Oc1cc(OC(C)=O)c2c(=O)cc(-c3ccc(OC(C)=O)cc3)oc2c1 (stereo not given) | 47.8 | > 100 | >2.092 |  |
| COC(=O)[C@H](Cc1ccccc1)NP(=O)(Oc1ccccc1)Oc1cc(OC(C)=O)c2c(=O)cc(-c3ccc(OC(C)=O)c(OC(C)=O)c3)oc2c1 (stereo not given in full) | 27.1 | 30.3 | 1.118 |  |
| COC(=O)CNP(=O)(Oc1ccccc1)Oc1ccc2c(=O)c(-c3ccc(OC(C)=O)cc3)coc2c1 (stereo not given) | > 100 | > 100 |  |  |
| COC(=O)[C@H](CC(C)C)NP(=O)(Oc1ccccc1)Oc1cc(O)c2c(=O)c(-c3ccc(O)cc3)coc2c1 (stereo not given in full) | 72.3 | 48.2 | 0.667 |  |
| COC(=O)[C@@H](NP(=O)(Oc1ccccc1)Oc1cc(O)c2c(=O)cc(-c3ccc(O)c(O)c3)oc2c1)C(C)C (stereo not given in full) | 16.6 | 8.2 | 0.494 |  |
